Test results published in ChEMBL document CHEMBL2086304, “Synthesis and in vitro antimycobacterial and isocitrate lyase inhibition properties of novel 2-methoxy-2'-hydroxybenzanilides, their thioxo analogues and benzoxazoles” (Eur J Med Chem, 2012).
Values after ≈ are worked out from the molar mass of the structure shown.

Key:
[1] = system: Mycobacterium avium; assay: Antimycobacterial activity against isoniazid resistance Mycobacterium avium 330/88 after 21 days by micromethod; assay type: functional; conditions: 330/88, 504 h
Summary of the method: (§1)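 Inocula: M. tuberculosis My 331/88 at 10^-3 dilution, M. avium My 330/88 at 10^-5, M. kansasii My 235/80 and clinical isolate 6509/96 at 10^-4. Compounds added in DMSO at 1000 down to 0.5 (twofold series). Read at 14 and 21 days, plus 7 days for M. kansasii. MIC taken as lowest concentration inhibiting growth.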

[2] = system: Mycobacterium tuberculosis; assay: Antimycobacterial activity against Mycobacterium tuberculosis 331/88 after 21 days by micromethod; assay type: functional; conditions: 331/88, 504 h; summary of the method: as §1
[3] = system: Mycobacterium kansasii; assay: Antimycobacterial activity against Mycobacterium kansasii 6509/96 clinical isolate after 14 days by micromethod; assay type: functional; conditions: 6509/96, 336 h; summary of the method: as §1
[4] = target: T1, Isocitrate lyase (Mycobacterium tuberculosis) (UniProt P9WKK7); assay: Inhibition of Mycobacterium tuberculosis H37Rv isocitrate lyase expressed in Escherichia coli HB101 at 10 umol/L
T1 sequence (whole entry): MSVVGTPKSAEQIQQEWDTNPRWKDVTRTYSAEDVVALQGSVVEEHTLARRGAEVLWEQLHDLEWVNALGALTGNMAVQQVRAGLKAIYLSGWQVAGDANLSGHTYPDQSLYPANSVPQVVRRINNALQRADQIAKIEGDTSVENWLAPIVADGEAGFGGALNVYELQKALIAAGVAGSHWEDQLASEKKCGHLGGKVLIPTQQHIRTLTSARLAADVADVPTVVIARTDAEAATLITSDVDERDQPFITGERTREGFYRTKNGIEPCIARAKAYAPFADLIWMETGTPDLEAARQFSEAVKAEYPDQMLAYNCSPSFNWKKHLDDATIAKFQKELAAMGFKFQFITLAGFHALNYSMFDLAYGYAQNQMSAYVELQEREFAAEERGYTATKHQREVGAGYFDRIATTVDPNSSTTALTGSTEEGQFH
Summary of the method: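 Isocitrate lyase assayed per Dixon–Kornberg in 96-well format. Buffer: 50 mmol/L KH2PO4, 4 mmol/L MgCl2, 4 mmol/L phenylhydrazine, 12 mmol/L cysteine, pH 7.0. Glyoxylate phenylhydrazone read at 324 nm. Compounds added in DMSO, with DMSO-alone inhibition subtracted.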

[5] = system: Mycobacterium kansasii; assay: Antimycobacterial activity against Mycobacterium kansasii 6509/96 clinical isolate after 7 days by micromethod; assay type: functional; conditions: 6509/96, 168 h; summary of the method: as §1
[6] = system: HepG2; assay: Cytotoxicity against human HepG2 cells after 24 hrs by CellTiter-96 cell viability assay; assay type: functional, cell-based; conditions: HepG2, 24 h
Summary of the method: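 Hep G2 human hepatic cells (passage 12), 10,000 per well, grown 24 h at 37 °C, 5% CO2 in MEM with 1% glutamine, 10% FBS and 1% nonessential amino acids. Compounds in DMSO at eight increasing concentrations, quadruplicate, 24 h at 37 °C. Kit reagent added, 1.5 h at 37 °C, absorbance 490 nm. IC50 is the concentration reducing viability to 50% of control.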

[7] = system: Mycobacterium tuberculosis; assay: Antimycobacterial activity against Mycobacterium tuberculosis 331/88 after 14 days by micromethod; assay type: functional; conditions: 331/88, 336 h; summary of the method: as §1
[8] = Selectivity index, ratio of IC50 for human HepG2 cells to MIC for Mycobacterium tuberculosis 331/88 after 14 days; assay type: functional
Summary of the method: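 Cytotoxicity in Hep G2 cells (passage 12), 10,000 cells/well, in MEM with 10% FBS, 1% glutamine and 1% nonessential amino acids. Cells preincubated 24 h, 37 °C, 5% CO2. Compounds in DMSO at eight concentrations in quadruplicate, 24 h. MTS-type reagent added for 1.5 h, A490 read, IC50 taken at 50% viability. SI = this IC50 over the 14-day M. tuberculosis MIC.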

[9] = system: Mycobacterium kansasii; assay: Antimycobacterial activity against isoniazid resistance Mycobacterium kansasii 225/80 after 7 days by micromethod; assay type: functional; conditions: 225/80, 168 h
[10] = system: Mycobacterium kansasii; assay: Antimycobacterial activity against isoniazid resistance Mycobacterium kansasii 225/80 after 21 days by micromethod; assay type: functional; conditions: 225/80, 504 h
[11] = system: Mycobacterium kansasii; assay: Antimycobacterial activity against Mycobacterium kansasii 6509/96 clinical isolate after 21 days by micromethod; assay type: functional; conditions: 6509/96, 504 h; summary of the method: as §1
[12] = system: Mycobacterium avium; assay: Antimycobacterial activity against isoniazid resistance Mycobacterium avium 330/88 after 14 days by micromethod; assay type: functional; conditions: 330/88, 336 h; summary of the method: as §1
[13] = system: Mycobacterium kansasii; assay: Antimycobacterial activity against isoniazid resistance Mycobacterium kansasii 225/80 after 14 days by micromethod; assay type: functional; conditions: 225/80, 336 h

COc1cc(Cl)ccc1C(=O)Nc1ccc(Cl)cc1O showed an MIC [1] of 125 µM (≈ 39 µg/mL), an MIC [2] of 8 µM (≈ 2.5 µg/mL) and an MIC [3] of 62.5 µM (≈ 19.5 µg/mL). The inhibition [4] was 4%, the MIC [5] was 16 µM (≈ 4.99 µg/mL) and the IC50 [6] was 7.34 µM. For the same molecule, the MIC [7] was 8 µM (≈ 2.5 µg/mL), the “Selectivity Index” value [8] was 0.92 and the MIC [9] was 62.5 µM (≈ 19.5 µg/mL). The MIC [10] was 125 µM (≈ 39 µg/mL), the MIC [11] was 62.5 µM (≈ 19.5 µg/mL) and the MIC [12] was 62.5 µM (≈ 19.5 µg/mL). It also gave an MIC [13] of 62.5 µM (≈ 19.5 µg/mL).
COc1cc(Cl)ccc1C(=S)Nc1cc(Br)ccc1O showed an MIC [1] of 62.5 µM (≈ 23.3 µg/mL), an MIC [2] of 32 µM (≈ 11.9 µg/mL) and an MIC [3] of 32 µM (≈ 11.9 µg/mL). The inhibition [4] was 0%, the MIC [5] was 32 µM (≈ 11.9 µg/mL) and the IC50 [6] was 6.53 µM. The MIC [7] was 32 µM (≈ 11.9 µg/mL), the “Selectivity Index” value [8] was 0.2 and the MIC [9] was 16 µM (≈ 5.96 µg/mL). The MIC [10] was 62.5 µM (≈ 23.3 µg/mL), the MIC [11] was 62.5 µM (≈ 23.3 µg/mL) and the MIC [12] was 32 µM (≈ 11.9 µg/mL). The MIC [13] was 32 µM (≈ 11.9 µg/mL).
For COc1ccc(Cl)cc1C(=O)Nc1cc(Cl)ccc1O, the MIC [1] was 125 µM (≈ 39 µg/mL), the MIC [2] was 32 µM (≈ 9.99 µg/mL) and the MIC [3] was 16 µM (≈ 4.99 µg/mL). For the same molecule, the inhibition [4] was 0%, the MIC [5] was 8 µM (≈ 2.5 µg/mL) and the MIC [7] was 16 µM (≈ 4.99 µg/mL). The MIC [9] was 4 µM (≈ 1.25 µg/mL), the MIC [10] was 16 µM (≈ 4.99 µg/mL) and the MIC [11] was 16 µM (≈ 4.99 µg/mL). For the same molecule, the MIC [12] was 125 µM (≈ 39 µg/mL) and the MIC [13] was 16 µM (≈ 4.99 µg/mL).
Work on COc1ccc(Cl)cc1-c1nc2cc(Br)ccc2o1 yielded an MIC [1] of 250 µM (≈ 84.6 µg/mL), an MIC [2] of 250 µM (≈ 84.6 µg/mL) and an MIC [3] of 250 µM (≈ 84.6 µg/mL). It also gave an inhibition [4] of 0%, an MIC [5] of 250 µM (≈ 84.6 µg/mL) and an MIC [7] of 250 µM (≈ 84.6 µg/mL). For the same molecule, the MIC [9] was 250 µM (≈ 84.6 µg/mL), the MIC [10] was 250 µM (≈ 84.6 µg/mL) and the MIC [11] was 250 µM (≈ 84.6 µg/mL). For the same molecule, the MIC [12] was 250 µM (≈ 84.6 µg/mL) and the MIC [13] was 250 µM (≈ 84.6 µg/mL).
Molecule COc1cc(Cl)ccc1-c1nc2ccc(Cl)cc2o1 has an MIC [1] of 62.5 µM (≈ 18.4 µg/mL), an MIC [2] of 125 µM (≈ 36.8 µg/mL) and an MIC [3] of 62.5 µM (≈ 18.4 µg/mL). The inhibition [4] was 0%, the MIC [5] was 62.5 µM (≈ 18.4 µg/mL) and the MIC [7] was 125 µM (≈ 36.8 µg/mL). The MIC [9] was 62.5 µM (≈ 18.4 µg/mL), the MIC [10] was 62.5 µM (≈ 18.4 µg/mL) and the MIC [11] was 62.5 µM (≈ 18.4 µg/mL). It also gave an MIC [12] of 62.5 µM (≈ 18.4 µg/mL) and an MIC [13] of 62.5 µM (≈ 18.4 µg/mL).
COc1ccc(Cl)cc1-c1nc2cc(Cl)ccc2o1 gave an MIC [1] of 250 µM (≈ 73.5 µg/mL), an MIC [2] of 125 µM (≈ 36.8 µg/mL) and an MIC [3] of 250 µM (≈ 73.5 µg/mL). The inhibition [4] was 0%, the MIC [5] was 250 µM (≈ 73.5 µg/mL) and the MIC [7] was 125 µM (≈ 36.8 µg/mL). It also gave an MIC [9] of 250 µM (≈ 73.5 µg/mL), an MIC [10] of 250 µM (≈ 73.5 µg/mL) and an MIC [11] of 250 µM (≈ 73.5 µg/mL). The MIC [12] was 250 µM (≈ 73.5 µg/mL) and the MIC [13] was 250 µM (≈ 73.5 µg/mL).
In the case of COc1cc(Cl)ccc1-c1nc2cc(Cl)c(Cl)cc2o1, the MIC [1] is reported as 500 µM (≈ 164 µg/mL), the MIC [2] is reported as 250 µM (≈ 82.1 µg/mL) and the MIC [3] is reported as 250 µM (≈ 82.1 µg/mL). It also gave an inhibition [4] of 0%, an MIC [5] of 250 µM (≈ 82.1 µg/mL) and an MIC [7] of 250 µM (≈ 82.1 µg/mL). It also gave an MIC [9] of 250 µM (≈ 82.1 µg/mL), an MIC [10] of 250 µM (≈ 82.1 µg/mL) and an MIC [11] of 250 µM (≈ 82.1 µg/mL). It also gave an MIC [12] of 250 µM (≈ 82.1 µg/mL) and an MIC [13] of 250 µM (≈ 82.1 µg/mL).
In the case of COc1cc(Cl)ccc1C(=S)Nc1ccc(C(F)(F)F)cc1O, the MIC [1] is reported as 62.5 µM (≈ 22.6 µg/mL), the MIC [2] is reported as 62.5 µM (≈ 22.6 µg/mL) and the MIC [3] is reported as 62.5 µM (≈ 22.6 µg/mL). For the same molecule, the inhibition [4] was 23%, the MIC [5] was 32 µM (≈ 11.6 µg/mL) and the IC50 [6] was 3.14 µM. The MIC [7] was 32 µM (≈ 11.6 µg/mL), the “Selectivity Index” value [8] was 0.1 and the MIC [10] was 62.5 µM (≈ 22.6 µg/mL). The MIC [11] was 62.5 µM (≈ 22.6 µg/mL), the MIC [12] was 62.5 µM (≈ 22.6 µg/mL) and the MIC [13] was 62.5 µM (≈ 22.6 µg/mL).
Molecule COc1cc(Cl)ccc1C(=O)Nc1ccc(Cl)cc1OC(=O)c1ccc(Cl)cc1OC has an MIC [1] of 62.5 µM (≈ 30 µg/mL), an MIC [2] of 8 µM (≈ 3.85 µg/mL) and an MIC [3] of 16 µM (≈ 7.69 µg/mL). It also gave an inhibition [4] of 0%, an MIC [5] of 8 µM (≈ 3.85 µg/mL) and an MIC [7] of 4 µM (≈ 1.92 µg/mL). The MIC [9] was 16 µM (≈ 7.69 µg/mL), the MIC [10] was 125 µM (≈ 60.1 µg/mL) and the MIC [11] was 62.5 µM (≈ 30 µg/mL). The MIC [12] was 62.5 µM (≈ 30 µg/mL) and the MIC [13] was 32 µM (≈ 15.4 µg/mL).
Work on COc1ccc(Cl)cc1C(=O)Nc1cc(Cl)c(Cl)cc1OC(=O)c1cc(Cl)ccc1OC yielded an MIC [1] of 62.5 µM (≈ 32.2 µg/mL), an MIC [2] of 8 µM (≈ 4.12 µg/mL) and an MIC [3] of 8 µM (≈ 4.12 µg/mL). It also gave an inhibition [4] of 3%, an MIC [5] of 4 µM (≈ 2.06 µg/mL) and an MIC [7] of 8 µM (≈ 4.12 µg/mL). It also gave an MIC [9] of 4 µM (≈ 2.06 µg/mL), an MIC [10] of 8 µM (≈ 4.12 µg/mL) and an MIC [11] of 8 µM (≈ 4.12 µg/mL). It also gave an MIC [12] of 62.5 µM (≈ 32.2 µg/mL) and an MIC [13] of 8 µM (≈ 4.12 µg/mL).
In the case of COc1ccc(Cl)cc1-c1nc2cc(Cl)c(Cl)cc2o1, the MIC [1] is reported as 125 µM (≈ 41.1 µg/mL), the MIC [2] is reported as 125 µM (≈ 41.1 µg/mL) and the MIC [3] is reported as 125 µM (≈ 41.1 µg/mL). For the same molecule, the inhibition [4] was 4%, the MIC [5] was 125 µM (≈ 41.1 µg/mL) and the MIC [7] was 125 µM (≈ 41.1 µg/mL). For the same molecule, the MIC [9] was 125 µM (≈ 41.1 µg/mL), the MIC [10] was 125 µM (≈ 41.1 µg/mL) and the MIC [11] was 125 µM (≈ 41.1 µg/mL). It also gave an MIC [12] of 125 µM (≈ 41.1 µg/mL) and an MIC [13] of 125 µM (≈ 41.1 µg/mL).
